Measurements published in ChEMBL document CHEMBL1146602, “4-Hydroxymethyl-3-aminoacridine derivatives as a new family of anticancer agents” (J Med Chem, 2003).

Assays:
[1] = Partition coefficient (logP); format: physicochemical; settings: octanol/water
HT-29 = experiment: In vitro cytotoxicity against HT-29 (human colon cancer) cell line.; format: functional, cell-based
Outline: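 HT29 colon adenocarcinoma cells in DMEM with 10% FCS, seeded at 5×10^4 cells/well and grown 2 days, then exposed 24 h to compounds in DMSO (DMSO controls). Cells washed with PBS and regrown 3 days drug-free. Survival read by MTT (30 min, 100 µg/well), formazan dissolved in DMSO, A540, as % of controls. IC50 taken from regression curves.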

L1210 = experiment: In vitro cytotoxic against L1210 (murine leukemia) cell line.; format: functional, cell-based; settings: Mus musculus
Outline: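 L1210 mouse leukaemia cells in DMEM with 10% FCS, seeded at 10⁵ cells/mL and grown 24 h (about 3×10^5 cells/mL). Compounds added in DMSO at increasing concentrations, in duplicate, against DMSO controls. Cells counted with a Coulter counter after a further 24 h at 37 °C, 5% CO2. IC50 (50% reduction in cell number versus controls) taken from regression curves.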

A549 = experiment: In vitro cytotoxicity against A549 (human lung carcinoma) cell line.; format: functional, cell-based
Outline: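 Clonogenic test on A549 lung adenocarcinoma cells in F12-K with 10% FCS, plated at 200 cells/well. After 24 h, exposed 24 h to compounds at various concentrations, washed with PBS, then grown 14 days drug-free. Giemsa-stained colonies counted; survival as % of untreated controls.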

Row | logP [1] | SMILES | IC50 (HT-29) | IC50 (L1210) | IC50 (A549)
1 | 1.56 | CNc1ccc2cc3ccc(N(C)S(C)(=O)=O)cc3nc2c1CO | 1200 nM | 200 nM | 300 nM
2 | 2 | CCOC(=O)Nc1ccc2cc3ccc4c(c3nc2c1)COC(=O)N4 | 11000 nM | 2700 nM | 2200 nM
3 | 3.12 | CCOC(=O)Nc1ccc2cc3ccc4c(c3nc2c1)COCN4C(=O)OCC | > 100000 nM | 84000 nM | 19000 nM
4 | 2.07 | CCOC(=O)Nc1ccc2cc3ccc4c(c3nc2c1)COCN4 | 1300 nM | 80 nM | > 50 nM
5 | 1.77 | Nc1ccc2cc3ccccc3nc2c1CO | 25 nM | 20 nM | 5 nM
6 | 0.7 | CS(=O)(=O)Nc1ccc2cc3ccc4c(c3nc2c1)COCN4 | 12000 nM | 6200 nM | 6000 nM
7 | 1.75 | CCOC(=O)N1COCc2c1ccc1cc3ccc(NC)c(CO)c3nc21 | 4200 nM | 1500 nM | 350 nM
8 | 1.97 | CCOC(=O)Nc1ccc2cc3ccc(NC)c(CO)c3nc2c1 | 350 nM | 90 nM | 30 nM
9 | 2.2 | CN(C)c1ccc2cc3ccccc3nc2c1CO | 14000 nM | 6000 nM | 13000 nM
10 | 1.7 | CN1COCc2c1ccc1cc3ccc4c(c3nc21)COC(=O)N4 | 9000 nM | 1000 nM | 450 nM
11 | 2.17 | c1cc2cc3ccc4c(c3nc2c2c1NCOC2)COCN4 | 1500 nM | 350 nM | 20 nM
12 | 1.54 | CN(c1ccc2cc3ccc4c(c3nc2c1)COCN4)S(C)(=O)=O | 2300 nM | 600 nM | 1300 nM
13 | 1.64 | O=C1Nc2ccc3cc4ccccc4nc3c2CO1 | 17000 nM | 2800 nM | 7000 nM
14 | 1.55 | CCOC(=O)Nc1ccc2cc3ccc(N)c(CO)c3nc2c1 | 40 nM | 10 nM | 10 nM
15 | 1.65 | CNc1ccc2cc3ccc4c(c3nc2c1CO)COCN4 | 2000 nM | 500 nM | 100 nM
16 | 2.5 | CCOC(=O)N1COCc2c1ccc1cc3ccc4c(c3nc21)COCN4C(=O)OCC | 1000 nM | > 200000 nM | 3500 nM
17 | 1.64 | CN1COCc2c1ccc1cc3ccc(N)c(CO)c3nc21 | 300 nM | 650 nM | 50 nM
18 | 0.55 | CNc1ccc2cc3ccc(NS(C)(=O)=O)cc3nc2c1CO | 29000 nM | 2800 nM | 4400 nM
19 | 1.2 | CNc1ccc2cc3ccc4c(c3nc2c1CO)COCN4S(C)(=O)=O | 3700 nM | 1600 nM | 100 nM
20 | 2.1 | CNc1ccc2cc3ccccc3nc2c1CO | 2500 nM | 1100 nM | 1400 nM
